Laboratory results: ChEMBL document CHEMBL2384910, “Lead optimization of 5-amino-6-(2,2-dimethyl-5-oxo-4-phenylpiperazin-1-yl)-4-hydroxyhexanamides to reduce a cardiac safety issue: discovery of DS-8108b, an orally active renin inhibitor” (Bioorg Med Chem, 2013)

How the values were obtained:
[1] = molecular target: Voltage-gated inwardly rectifying potassium channel KCNH2 (Homo sapiens, UniProt Q12809); assay: Inhibition of human ERG channel expressed in CHOK1 cells at 100 uM after 5 mins by patch clamp technique; format: cell-based; settings: cho-k1, 5 min
How it was run: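 CHO-K1 cells stably expressing hERG; automated patch clamp. Holding −80 mV, step to +50 mV for 2 s, then −40 mV for 2 s; tail peak current measured. Compound incubated 5 min.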

Cynomolgus monkey = assay: Cardiotoxicity in conscious cynomolgus monkey assessed as change in heart rate at 1000 mg/kg, po after 4 hrs relative to baseline; settings: in vivo
Oryctolagus cuniculus = assay: Cardiotoxicity in anesthetized New Zealand White rabbit assessed as change in QTc interval at 1 mg/kg/min, iv after 10 mins relative to baseline; format: toxicity, organism-based; parameters: route intravenous; settings: in vivo
How it was run: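 Female NZW rabbits anesthetized with ketamine 35 mg/kg ip plus xylazine 5 mg/kg ip, tracheotomized, ventilated with room air. ECG and systemic pressure monitored; HR, PR, QRS, QT, QTc quantified. After stabilization, continuous iv infusion 1 mg/kg/min for 1 h; values at 10 min as % change from baseline.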

Renin = molecular target: T1, Renin (Homo sapiens, UniProt P00797); assay: Inhibition of human recombinant renin using Arg-Glu(EDANS)-Ile-His-Pro-Phe-His-Leu-Val-Ile-His-Thr-Lys (DABCYL)-Arg as substrate incubated for 10 mins prior to substrate addition measured after 90 mins by fluorescence assay
T1 sequence (P00797 whole entry): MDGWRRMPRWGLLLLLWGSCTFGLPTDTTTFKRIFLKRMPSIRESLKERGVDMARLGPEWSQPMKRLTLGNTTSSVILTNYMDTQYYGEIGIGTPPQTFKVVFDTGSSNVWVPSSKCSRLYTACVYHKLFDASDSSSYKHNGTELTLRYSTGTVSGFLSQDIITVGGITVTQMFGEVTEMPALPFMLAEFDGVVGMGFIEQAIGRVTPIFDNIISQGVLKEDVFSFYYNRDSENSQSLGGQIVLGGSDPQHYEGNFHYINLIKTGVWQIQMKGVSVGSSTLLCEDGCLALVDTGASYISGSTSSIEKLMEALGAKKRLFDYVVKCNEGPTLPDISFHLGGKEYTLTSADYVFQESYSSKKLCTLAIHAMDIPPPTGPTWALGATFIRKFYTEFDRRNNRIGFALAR
How it was run: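 Trypsin-activated recombinant human renin in 50 mM Tris-HCl pH 7.9, 100 mM NaCl, preincubated with compound 10 min at room temperature; FRET substrate Arg-Glu(EDANS)…Lys(DABCYL)-Arg added, 90 min at 37 °C.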

Sequence of Voltage-gated inwardly rectifying potassium channel KCNH2 (Q12809 whole entry): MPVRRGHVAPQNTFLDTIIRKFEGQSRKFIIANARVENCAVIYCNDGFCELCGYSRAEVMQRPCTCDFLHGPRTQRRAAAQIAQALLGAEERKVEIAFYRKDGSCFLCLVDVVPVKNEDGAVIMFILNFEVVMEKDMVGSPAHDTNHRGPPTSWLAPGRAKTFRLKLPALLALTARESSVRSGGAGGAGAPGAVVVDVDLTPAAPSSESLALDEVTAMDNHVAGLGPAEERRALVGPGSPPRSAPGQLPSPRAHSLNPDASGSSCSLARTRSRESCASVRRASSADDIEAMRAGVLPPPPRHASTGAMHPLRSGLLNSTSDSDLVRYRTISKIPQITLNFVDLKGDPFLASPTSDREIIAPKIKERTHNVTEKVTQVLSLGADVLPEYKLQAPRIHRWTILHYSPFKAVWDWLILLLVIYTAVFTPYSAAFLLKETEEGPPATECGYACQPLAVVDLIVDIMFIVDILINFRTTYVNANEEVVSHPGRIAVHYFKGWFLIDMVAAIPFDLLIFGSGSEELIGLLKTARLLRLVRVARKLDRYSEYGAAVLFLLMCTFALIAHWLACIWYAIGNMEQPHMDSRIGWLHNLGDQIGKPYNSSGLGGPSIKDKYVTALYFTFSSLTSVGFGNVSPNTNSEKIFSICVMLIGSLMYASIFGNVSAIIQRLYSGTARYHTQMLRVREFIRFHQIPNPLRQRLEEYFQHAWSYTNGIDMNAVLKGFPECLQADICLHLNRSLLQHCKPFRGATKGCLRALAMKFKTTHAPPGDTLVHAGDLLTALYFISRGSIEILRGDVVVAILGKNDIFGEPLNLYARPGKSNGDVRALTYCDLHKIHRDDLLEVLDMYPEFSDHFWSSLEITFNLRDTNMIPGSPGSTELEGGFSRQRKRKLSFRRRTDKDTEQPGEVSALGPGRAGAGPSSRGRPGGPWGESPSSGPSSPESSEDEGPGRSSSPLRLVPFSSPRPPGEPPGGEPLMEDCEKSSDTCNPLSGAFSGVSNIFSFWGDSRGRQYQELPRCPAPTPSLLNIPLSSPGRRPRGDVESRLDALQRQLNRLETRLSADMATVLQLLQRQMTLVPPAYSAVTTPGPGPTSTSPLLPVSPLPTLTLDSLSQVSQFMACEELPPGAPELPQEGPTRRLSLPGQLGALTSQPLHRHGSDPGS

CC[C@H](C[C@H](O)[C@@H](N)CN1CC(=O)N(c2ccccc2Cl)CC1(C)C)C(=O)N[C@H]1C2CC3CC1C[C@](O)(C3)C2.O=C(O)/C=C/C(=O)O
inhibition (INH) [1]: Not Active | Activity (Cynomolgus monkey): -4.2% | Activity (Oryctolagus cuniculus): 2.7% | IC50 (Renin): 900 pM
